Source: PubChem BioAssay (The Scripps Research Institute Molecular Screening Center)
TAAR1 ag: agonists of human TAAR1 | Q96RJ0 | CHO RD-HGA16 TAAR1, Fluo-8 calcium fluorescence; vehicle wells 0%, saturating PEA agonist 100% | actives 0.99% (n = 360,000) | activation, % at 3 µM;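 active means activation above the mean activation of all test compounds in the run plus 3 SD, cut at about 38% in these data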
Target sequence (Q96RJ0 whole entry, looked up): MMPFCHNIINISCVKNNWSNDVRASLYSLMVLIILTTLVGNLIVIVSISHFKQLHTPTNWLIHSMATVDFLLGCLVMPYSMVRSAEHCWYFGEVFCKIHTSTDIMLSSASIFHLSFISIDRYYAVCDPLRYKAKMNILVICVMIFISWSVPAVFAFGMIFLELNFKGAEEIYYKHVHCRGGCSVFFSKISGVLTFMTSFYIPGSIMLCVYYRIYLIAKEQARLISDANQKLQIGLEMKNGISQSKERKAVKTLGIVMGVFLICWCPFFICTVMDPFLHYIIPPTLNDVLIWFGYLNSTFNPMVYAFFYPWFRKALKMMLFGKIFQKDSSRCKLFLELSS
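System: CHO-derived RD-HGA16 cells with stable Gα16 and human TAAR1 / Times: 17-24 h plating, Fluo-8 75 min 37 °C, 30 min RT / Technique: calcium-sensitive Fluo-8 signal, excitation 470-495, emission 515-575 nm / Measure: % activation relative to PEA EC100 response / Benchmarks: DMSO and PEA EC100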
CHO parental Ca: counter-screen: ATP calcium response change in parental CHO cells. parental CHO-K1, ATP-induced calcium, Fluo-8 fluorescence. inhibition, % at 5.6 µM. actives 0.63% (n = 330,000). AID 463079;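 active means inhibition above that plate's mean sample inhibition plus 3 SD, cut at about 26% in these data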
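Assay system: untransfected parental CHO cell line. Also added: ATP agonist challenge. Dosing: one dose, 5.6 µM nominal. Measured by: Fluo-8 fluorescence. Read-out: % inhibition. Benchmarks: ATP wells versus no-ATP DMSO wells. Repeats: no replicates.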
OX1R antag-1: blocks the human orexin 1 receptor | CHO/OX1R cells, Fluo-8 calcium fluorescence, orexin A | inhibition, % at 5 µM | actives 0.43% (n = 330,000) | AID 434989;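 active means inhibition above its plate's threshold, mean inhibition of all tested compounds on the plate plus 3 SD, cut at about 37% in these data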
Target sequence (O43613 whole entry, looked up): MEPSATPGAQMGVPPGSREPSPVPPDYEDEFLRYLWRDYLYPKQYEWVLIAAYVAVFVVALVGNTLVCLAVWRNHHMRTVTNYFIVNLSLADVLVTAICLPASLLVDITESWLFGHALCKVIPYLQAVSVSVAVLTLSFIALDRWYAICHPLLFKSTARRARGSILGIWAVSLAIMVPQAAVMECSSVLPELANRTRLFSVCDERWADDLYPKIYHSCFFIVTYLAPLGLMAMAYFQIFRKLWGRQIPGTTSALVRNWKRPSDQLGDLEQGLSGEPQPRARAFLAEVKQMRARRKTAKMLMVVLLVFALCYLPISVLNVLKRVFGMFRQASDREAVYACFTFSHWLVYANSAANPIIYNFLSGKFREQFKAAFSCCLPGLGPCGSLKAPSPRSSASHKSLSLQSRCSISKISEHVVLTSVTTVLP
TAAR1 antag: antagonists of human TAAR1 | inhibition, % at 3 µM | actives 1.5% (n = 360,000) | CHO RD-HGA16 TAAR1, Fluo-8 calcium fluorescence, antagonist | AID 624466 | Q96RJ0;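 active means inhibition above a per-plate cutoff, the mean inhibition of test compounds on that plate plus 3 SD, cut at about 49% in these data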
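System: CHO RD-HGA16 cells bearing hTAAR1. Reagent: EC80 β-phenethylamine stimulus. Schedule: seeding 17-24 h prior, 75-min 37 °C, 30-min RT dye loading. Signal: Fluo-8 intracellular calcium dye fluorescence, real-time kinetic reads. Read-out: % inhibition from peak post-agonist over basal fluorescence ratio. Benchmarks: vehicle wells and EC80 agonist wells. Replicates: n of 1.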
GalR3 antagonist: antagonists of human GalR3. O60755. HEK293 GalR3-CNG cAMP membrane potential fluorescence; galR3 body fused to GalR1 C-terminus. inhibition, % at 3 µM. actives 0.44% (n = 360,000). AID 651719;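 active means inhibition above the screen-wide average plus 3 SD, cut at about 13% in these data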;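 further: forskolin and galanin both at EC90 stimulate the cells; cAMP rise reported by CNG channel membrane potential dye signal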
OX1R antag-2: blocks the human orexin 1 receptor | actives 1.8% (n = 330,000) | O43613 | OX1R-expressing cells, FRET antagonist read-out | inhibition, % at 6.6 µM; in the data active means inhibition mostly above about 38%, no sharp cut-off; inactive means mostly below about 40%
OX1R Ca confirm: confirmation of human orexin 1 receptor antagonists; shares compounds with OX1R antag-1; CHO/OX1R cells, orexin A calcium Fluo-8 fluorescence; inhibition, % at 5 µM; actives 38% (n = 1,100); in the data active means inhibition above about 29%
CHO Ca counter: counter-screen: parental CHO calcium response change, triplicate; shares compounds with OX1R antag-1; parental CHO-K1, ATP-induced calcium, Fluo-8 fluorescence; inhibition, % at 5.6 µM; actives 9.3% (n = 1,100);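 active means inhibition above a per-plate limit, the mean inhibition of that plate's test compounds plus 3 SD, cut at about 25% in these data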
OX1R HTRF conf: confirmation of human orexin 1 receptor antagonists, HTRF format; shares compounds with OX1R antag-2; OX1R-expressing cells, HTRF antagonist assay; inhibition, % at 6.6 µM; actives 49% (n = 1,800); in the data active means inhibition above about 55%;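 further: CHO cells expressing OX1R stimulated with orexin A at about EC80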
CHO-K1 HTRF cnt: counter-screen for OX1R antagonists: effect in parental CHO-K1 cells; shares compounds with OX1R antag-2; HTRF counterscreen; inhibition, % at 6.6 µM; actives 48% (n = 1,800); AID 493232; in the data active means inhibition above about 17%
Large screens that a line does not name were inactive (follow-up assays come after a bar, where shown). Shown are actives, neighbours in structure and some others; about 4.3% of the full set was active somewhere.

COc1ccc(CN(CC(O)COCc2ccccc2)S(=O)(=O)c2ccccc2Br)cc1OC (stereo not drawn)	OX1R antag-1 54.6, OX1R antag-2 46.2 | OX1R Ca confirm inactive | CHO Ca counter inactive | OX1R HTRF conf 68.1 | CHO-K1 HTRF cnt inactive
CCc1cc(C(=O)OCC(=O)N2CCC(c3ccccc3)=N2)sc1C	OX1R antag-1 54.3, OX1R antag-2 80.1 | OX1R Ca confirm 78.1 | CHO Ca counter inactive | OX1R HTRF conf 91.6 | CHO-K1 HTRF cnt inactive
Cc1ccc(-c2nc3ccc(Br)cn3c2Cc2ccsc2)cc1	none (no result: CHO parental Ca, OX1R antag-1, OX1R antag-2)
O=C(Nc1ccc(F)cc1)C(Sc1nnc2ccccn12)c1ccccc1 (stereo not drawn)	none
CCOc1ccc2nc(NC(=O)C3CCCN(S(=O)(=O)c4cccs4)C3)sc2c1 (stereo not drawn)	OX1R antag-1 51.9, OX1R antag-2 84.2 | OX1R Ca confirm 35.6 | CHO Ca counter inactive | OX1R HTRF conf 62.4 | CHO-K1 HTRF cnt inactive
CCOc1ccc(N(CC(=O)N2CCOCC2)S(=O)(=O)c2ccc(SC)cc2)cc1	none
CC(=O)Nc1ccc(NC(=O)C(C)OC(=O)C(C)SCC(=O)Nc2ccc(F)cc2)cc1 (stereo not drawn)	OX1R antag-2 89.0 | OX1R Ca confirm 45.8 | CHO Ca counter inactive | OX1R HTRF conf 86.8 | CHO-K1 HTRF cnt inactive
CCn1c(SCC(=O)Nc2nc3ccccc3s2)nc2c(c1=O)SC(C)C2 (stereo not drawn)	none
Cn1c2ccccc2c(=O)c2cc(C#Cc3ccccn3)ccc21	OX1R antag-2 90 | OX1R HTRF conf 94 | CHO-K1 HTRF cnt inactive
CCc1cc2c(SCC(=O)N(CC)c3c(N)n(Cc4ccccc4)c(=O)[nH]c3=O)ncnc2s1	OX1R antag-2 84.2 | OX1R Ca confirm 47.9 | CHO Ca counter inactive | OX1R HTRF conf 92.6 | CHO-K1 HTRF cnt inactive
COC(=O)C1=C(C)N(Cc2ccc(C(F)(F)F)cc2)C(=NCc2ccc3c(c2)OCO3)NC1c1ccccc1 (stereo not drawn)	none (no result: CHO parental Ca, OX1R antag-1, OX1R antag-2)
CCNC1=C(Cl)C(=O)c2ccccc2C1=O	OX1R antag-2 178 | OX1R HTRF conf 58 | CHO-K1 HTRF cnt 93
OCC[C@@H]1C[C@H](O)[C@@H](O)[C@@]2(OCCCc3cc(Cl)ccc32)O1	none (no result: CHO parental Ca, OX1R antag-1, OX1R antag-2)
COCCN(Cc1nc2ccccc2c(=O)[nH]1)C(=O)COc1c(C)cc(Cl)cc1C	OX1R antag-1 39.2, OX1R antag-2 58.4 | OX1R Ca confirm inactive | CHO Ca counter inactive | OX1R HTRF conf 70.1 | CHO-K1 HTRF cnt inactive
CC1/C(=N/O)CC(c2ccccc2)NC1c1ccccc1 (stereo not drawn)	none
Cc1cc(O)cc2c(=O)c3ccccc3sc12	OX1R antag-1 52.3, OX1R antag-2 86.2 | OX1R Ca confirm 55.9 | CHO Ca counter inactive | OX1R HTRF conf 92.0 | CHO-K1 HTRF cnt inactive
COc1cccc(NC(=O)CN(C)C(=O)c2ccccc2-c2nc3ccccc3s2)c1	OX1R antag-2 99.8 | OX1R Ca confirm inactive | CHO Ca counter inactive | OX1R HTRF conf 88.4 | CHO-K1 HTRF cnt inactive
CC1Cc2ccccc2N1S(=O)(=O)c1cccc(C(=O)c2nccn2C)c1 (stereo not drawn)	OX1R antag-1 55.6, OX1R antag-2 39.5 | OX1R Ca confirm inactive | CHO Ca counter inactive | OX1R HTRF conf inactive | CHO-K1 HTRF cnt inactive
CCOC(=O)c1c(C)[nH]c(C)c1C(=O)Cn1nnc(-c2ccccc2C)n1	OX1R antag-2 54.5 | OX1R Ca confirm 28.9 | CHO Ca counter inactive | OX1R HTRF conf 64.6 | CHO-K1 HTRF cnt inactive
CN(C)c1ccc(-c2csc(C(O)c3ccccc3)n2)cc1 (stereo not drawn)	none (no result: CHO parental Ca, OX1R antag-1, OX1R antag-2)
Cc1nnc(NC(=O)CCN2C(=O)C3CC=CCC3C2=O)s1 (stereo not drawn)	none (no result: CHO parental Ca, OX1R antag-1, OX1R antag-2)
c1ccc(-c2nccc(-c3ccc4c(c3)OCO4)n2)cc1	OX1R antag-2 90.0 | OX1R Ca confirm inactive | CHO Ca counter inactive | OX1R HTRF conf 83.9 | CHO-K1 HTRF cnt inactive
CN(c1ccccc1)S(=O)(=O)c1ccc(NC(=O)c2ccccc2)cc1	none
Cc1ccc2c(c1)cc(C(=O)NCc1ccccc1)n2C	none
Cc1cccc(C)c1NC(=O)C1(C)CSCC(=O)N1CCCn1ccnc1 (stereo not drawn)	none (no result: CHO parental Ca, OX1R antag-1, OX1R antag-2)
CC(C)n1nnnc1C1c2ccccc2C(=O)N1Cc1ccco1 (stereo not drawn)	none (no result: CHO parental Ca, OX1R antag-1, OX1R antag-2)
COc1ccccc1C(=O)NCCc1c(C)[nH]c2c(C)ccc(F)c12	OX1R antag-2 50.1 | OX1R Ca confirm inactive | CHO Ca counter inactive | OX1R HTRF conf inactive | CHO-K1 HTRF cnt inactive
Nc1ccn([C@@H]2O[C@H](C(=O)N3CCCN(Cc4ccccc4F)CC3)[C@@H](O)[C@H]2O)c(=O)n1	none (no result: CHO parental Ca, OX1R antag-1, OX1R antag-2)
CCN(CC)C(=O)CSc1nc2c(sc(=S)n2-c2ccccc2OC)c(=O)n1-c1ccccc1	OX1R antag-2 75.7 | OX1R Ca confirm 38.5 | CHO Ca counter inactive | OX1R HTRF conf 69.2 | CHO-K1 HTRF cnt inactive
O=[N+]([O-])c1ccc(O)c(/C=N/Nc2ccccc2Cl)c1	OX1R antag-2 80.7 | OX1R Ca confirm 37.1 | CHO Ca counter inactive | OX1R HTRF conf 84.4 | CHO-K1 HTRF cnt inactive
CCOc1ccccc1C(=O)Nc1ccc(C(=O)c2ccccc2)cc1	OX1R antag-2 55.4 | OX1R Ca confirm inactive | CHO Ca counter inactive | OX1R HTRF conf 66.7 | CHO-K1 HTRF cnt 17.9
Cc1c(NS(=O)(=O)c2cccc(C(=O)OCC(=O)N(C)C3CCCCC3)c2)c(=O)n(-c2ccccc2)n1C	OX1R antag-1 37.3, OX1R antag-2 98.3 | OX1R Ca confirm 57.6 | CHO Ca counter inactive | OX1R HTRF conf 89.7 | CHO-K1 HTRF cnt inactive
O=C(NC1CCCC1)C1C(c2ccc(C(F)(F)F)cc2)=Nc2ccccc2N1C(=O)c1cccc(C(F)(F)F)c1 (stereo not drawn)	none (no result: CHO parental Ca, OX1R antag-1, OX1R antag-2)
CCOc1ccccc1C(=O)Nc1ccc2nc3n(c(=O)c2c1)CCCCC3	OX1R antag-1 94.1, OX1R antag-2 91.1 | OX1R Ca confirm 79.1 | CHO Ca counter inactive | OX1R HTRF conf 92.9 | CHO-K1 HTRF cnt inactive
NS(=O)(=O)c1ccc(CCNS(=O)(=O)c2ccc3c(c2)NC(=O)CO3)cc1	none
